Holding throughout (format): functional
For test [1], the system named is Aspergillus flavus. The experiment in a line: Antifungal activity against Aspergillus flavus NCIM 524 at MIC after 3 to 4 days by agar well diffusion method. A digest of the protocol:
(§1)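 Sabouraud agar (peptone, D-glucose, agar; pH 5.7) seeded with spore suspension made by transferring a loopful of fungus to 3 mL normal saline. Excess decanted, plates dried 1 h at 37 °C. Compounds in DMSO at MIC added to punched wells; DMSO control. Triplicate plates kept 3–4 days at 37 °C.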
Background: Agar diffusion results depend on both activity and mobility in agar.

For test [2], the system named is Pseudomonas aeruginosa. The experiment in a line: Antibacterial activity against Pseudomonas aeruginosa ATCC 27853 after 16 to 18 hrs by serial plate dilution method. The essentials: (§2)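 Drug serially diluted in Mueller–Hinton broth in tubes, adjusted to pH 5.0 with phosphate buffer. Inoculated with standardized bacterial suspension and incubated 16–18 h at 37 °C. MIC taken as lowest concentration with no visible growth.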

In test [3] the test system is Staphylococcus aureus. The experiment in a line: Antibacterial activity against Staphylococcus aureus ATCC 25923 at MIC after 3 to 4 days by agar well diffusion method.
The test system of test [4] is Aspergillus fumigatus. In words: Antifungal activity against Aspergillus fumigatus NCIM 902 at MIC after 3 to 4 days by agar well diffusion method. A digest of the protocol: as §1
The subject of test [5] is Trichophyton mentagrophytes. The experiment in a line: Antifungal activity against recultured Trichophyton mentagrophytes by serial plate dilution method.
In test [6] the test system is Klebsiella pneumoniae. In words: Antibacterial activity against recultured Klebsiella pneumoniae after 16 to 18 hrs by serial plate dilution method. A digest of the protocol:
as §2

In test [7] the test system is Escherichia coli. The experiment in a line: Antibacterial activity against Escherichia coli ATCC 25922 at MIC after 3 to 4 days by agar well diffusion method.
Test [8] concerns Aspergillus fumigatus. In words: Antifungal activity against Aspergillus fumigatus NCIM 902 by serial plate dilution method.
The test system of test [9] is Escherichia coli. In words: Antibacterial activity against Escherichia coli ATCC 25922 after 16 to 18 hrs by serial plate dilution method. A digest of the protocol:
as §2

Test [10] deals with Trichophyton mentagrophytes. The experiment in a line: Antifungal activity against recultured Trichophyton mentagrophytes at MIC after 3 to 4 days by agar well diffusion method. A digest of the protocol:
as §1

Test [11] deals with Staphylococcus aureus. In words: Antibacterial activity against Staphylococcus aureus ATCC 25923 after 16 to 18 hrs by serial plate dilution method. A digest of the protocol:
as §2

Test [12] relates to Aspergillus flavus. The experiment in a line: Antifungal activity against Aspergillus flavus NCIM 524 by serial plate dilution method.
Test [13] deals with Klebsiella pneumoniae. The experiment in a line: Antibacterial activity against recultured Klebsiella pneumoniae at MIC after 3 to 4 days by agar well diffusion method.
The test system of test [14] is Talaromyces marneffei. The experiment in a line: Antifungal activity against recultured Penicillium marneffei at MIC after 3 to 4 days by agar well diffusion method. The essentials:
as §1

Test [15] has as its system Talaromyces marneffei. In words: Antifungal activity against recultured Penicillium marneffei by serial plate dilution method.
The subject of test [16] is Pseudomonas aeruginosa. The experiment in a line: Antibacterial activity against Pseudomonas aeruginosa ATCC 27853 at MIC after 3 to 4 days by agar well diffusion method.

Each structure is given as a SMILES string. Converted amounts (≈) assume the structure as drawn. A value given as a limit tells only on which side of the number the result lay.

As usually defined, the MIC is the lowest concentration that inhibits growth of the organism. Low values mean greater potency, high ones weaker potency.

For the molecule `FC(F)(F)c1cccc2c(Cl)c(-c3nnc(S)n3Cc3ccccc3)cnc12`, the “inhibition zone (IZ)” value in [1], in [3], in test [4], in test [7], in test [10] and in [13] was <10 mm throughout. Moreover, the “inhibition zone (IZ)” value in test [14] and in test [16] was <10 mm throughout. In addition, the MIC in [2], in test [5], in test [6], in [8], in [9] and in test [11] was 50 µg/mL (≈ 119 µM) each time. Moreover, the MIC in [12] and in test [15] was 50 µg/mL (≈ 119 µM) each time.
Turning to `FC(F)(F)c1cccc2c(N3CCOCC3)c(-c3nnc(S)n3Cc3ccccc3)cnc12`, the “inhibition zone (IZ)” value in test [1] is listed as 10 mm; in test [3], 16 mm; in test [4] it was 10 mm; in test [7], 16 mm; in [10] it was 16 mm; in [13], <10 mm. Moreover, the “inhibition zone (IZ)” value was 10 mm in test [14] and <10 mm in test [16]. Also, the MIC in [2] was determined as 50 µg/mL (≈ 106 µM); in test [5], 12.5 µg/mL (≈ 26.5 µM); in test [6], 50 µg/mL (≈ 106 µM); in test [8] it was 12.5 µg/mL (≈ 26.5 µM); in [9], 12.5 µg/mL (≈ 26.5 µM); in [11], 6.25 µg/mL (≈ 13.3 µM). Also, the MIC in test [12] and in test [15] was 12.5 µg/mL (≈ 26.5 µM) in each case.
As for `COCCn1c(S)nnc1-c1cnc2c(C(F)(F)F)cccc2c1N1CCN(C2CCCCC2)CC1`, the “inhibition zone (IZ)” value was <10 mm in test [1]; <10 mm in [3]; <10 mm in test [4]; 20 mm in test [7]; 20 mm in test [10]; <10 mm in [13]. For the same molecule, the “inhibition zone (IZ)” value in test [14] and in test [16] was <10 mm each time. Further, the MIC in test [2] was determined as 50 µg/mL (≈ 96 µM); in test [5], 6.25 µg/mL (≈ 12 µM); in [6], 50 µg/mL (≈ 96 µM); in test [8], 50 µg/mL (≈ 96 µM); in test [9] it was 6.25 µg/mL (≈ 12 µM); in test [11], 50 µg/mL (≈ 96 µM). The MIC in test [12] and in test [15] was 50 µg/mL (≈ 96 µM) in each case.
On to `COCCn1c(S)nnc1-c1cnc2c(C(F)(F)F)cccc2c1NC1CC1`, for which the “inhibition zone (IZ)” value in [1] came to 16 mm; in [3], 16 mm; in test [4] it was 16 mm; in test [7], 20 mm; in test [10], 20 mm; in test [13] it was 16 mm. Also, the “inhibition zone (IZ)” value in [14] and in test [16] was 16 mm each time. In addition, the MIC in [2], in test [5], in [6], in test [8], in test [9] and in test [11] was 6.25 µg/mL (≈ 15.3 µM) in each case. Besides, the minimum inhibitory concentration (MIC) in test [12] and in test [15] was 6.25 µg/mL (≈ 15.3 µM) each time.
In the case of `CC(C)(C)CCNc1c(-c2nnc(S)n2-c2ccccc2)cnc2c(C(F)(F)F)cccc12`, the “inhibition zone (IZ)” value in test [1] came out at 16 mm; in test [3], 16 mm; in test [4], 16 mm; in test [7], 20 mm; in [10] it was 20 mm; in test [13], 16 mm. Moreover, the “inhibition zone (IZ)” value in test [14] and in test [16] was 16 mm throughout. The MIC in test [2], in test [5], in test [6], in [8], in test [9] and in test [11] was 6.25 µg/mL (≈ 13.3 µM) in each case. Further, the MIC in [12] and in test [15] was 6.25 µg/mL (≈ 13.3 µM) in each case.
Consider `Oc1c(-c2nnc(S)n2-c2ccccc2)cnc2c(C(F)(F)F)cccc12`, for which the “inhibition zone (IZ)” value was 16 mm in test [1]; 16 mm in test [3]; 16 mm in test [4]; 20 mm in test [7]; 20 mm in test [10]; 16 mm in [13]. Also, the “inhibition zone (IZ)” value in [14] and in test [16] was 16 mm in each case. In addition, the MIC in test [2], in [5], in [6], in [8], in test [9] and in test [11] was 6.25 µg/mL (≈ 16.1 µM) in each case. Also, the MIC in test [12] and in test [15] was 6.25 µg/mL (≈ 16.1 µM) each time.
With `FC(F)(F)c1cccc2c(NC3CC3)c(-c3nnc(S)n3-c3ccccc3)cnc12`, the “inhibition zone (IZ)” value in test [1] amounted to 16 mm; in [3], 16 mm; in test [4], 16 mm; in [7] it was 20 mm; in test [10], 20 mm; in test [13], 16 mm. In addition, the “inhibition zone (IZ)” value in test [14] and in [16] was 16 mm throughout. The MIC in [2], in test [5], in test [6], in test [8], in test [9] and in test [11] was 6.25 µg/mL (≈ 14.6 µM) throughout. The MIC in test [12] and in test [15] was 6.25 µg/mL (≈ 14.6 µM) throughout.
As to `O=C(O)c1cn(C2CC2)c2cc(N3CCNCC3)c(F)cc2c1=O` [CIPROFLOXACIN], the “inhibition zone (IZ)” value in test [3] is 22 mm; in test [7], 30 mm; in test [13], 23 mm; in [16], 25 mm. Further, the lowest concentration to inhibit growth in [6] (MIC) was 6.25 µg/mL (≈ 18.9 µM).
Turning to `COCCn1c(S)nnc1-c1cnc2c(C(F)(F)F)cccc2c1N1CCOCC1`, the “inhibition zone (IZ)” value in test [1] amounted to 16 mm; in test [3], 16 mm; in test [4], 16 mm; in [7] it was 20 mm; in test [10], 20 mm; in [13], 16 mm. Moreover, the “inhibition zone (IZ)” value in test [14] and in test [16] was 16 mm each time. In addition, the MIC in [2], in test [5], in test [6], in test [8], in test [9] and in test [11] was 6.25 µg/mL (≈ 14.2 µM) each time. Moreover, the MIC in test [12] and in test [15] was 6.25 µg/mL (≈ 14.2 µM) each time.
In the case of `COCCn1c(S)nnc1-c1cnc2c(C(F)(F)F)cccc2c1N1CC(C)OC(C)C1` (stereo unspecified), the “inhibition zone (IZ)” value turned out to be 16 mm in [1]; 16 mm in test [3]; 16 mm in test [4]; 20 mm in test [7]; 20 mm in test [10]; 16 mm in test [13]. Also, the “inhibition zone (IZ)” value in test [14] and in test [16] was 16 mm throughout. The MIC in test [2], in test [5], in [6], in test [8], in [9] and in test [11] was 6.25 µg/mL (≈ 13.4 µM) each time. Moreover, the MIC in test [12] and in [15] was 6.25 µg/mL (≈ 13.4 µM) throughout.
In the case of `COCCn1c(S)nnc1-c1cnc2c(C(F)(F)F)cccc2c1Cl`, the “inhibition zone (IZ)” value was determined as 10 mm in [1]; 10 mm in test [3]; 10 mm in [4]; 16 mm in test [7]; 10 mm in test [10]; 12 mm in test [13]. Further, the “inhibition zone (IZ)” value in test [14] and in [16] was 10 mm throughout. For the same molecule, the MIC in [2] was determined as 12.5 µg/mL (≈ 32.2 µM); in test [5] it was 12.5 µg/mL (≈ 32.2 µM); in test [6], 12.5 µg/mL (≈ 32.2 µM); in [8] it was 12.5 µg/mL (≈ 32.2 µM); in test [9], 6.25 µg/mL (≈ 16.1 µM); in test [11] it was 12.5 µg/mL (≈ 32.2 µM). In addition, the MIC in test [12] and in test [15] was 12.5 µg/mL (≈ 32.2 µM) throughout.
In the case of `COCCn1c(S)nnc1-c1cnc2c(C(F)(F)F)cccc2c1N1CCC(CCCO)CC1`, the “inhibition zone (IZ)” value in [1] is <10 mm; in [3], 16 mm; in test [4] it was <10 mm; in test [7], 20 mm; in [10], <10 mm; in [13], <10 mm. In addition, the “inhibition zone (IZ)” value in test [14] and in test [16] was <10 mm throughout. Besides, the MIC in [2] came out at 50 µg/mL (≈ 101 µM); in [5], 50 µg/mL (≈ 101 µM); in [6], 50 µg/mL (≈ 101 µM); in [8], 50 µg/mL (≈ 101 µM); in [9] it was 6.25 µg/mL (≈ 12.6 µM); in test [11] it was 6.25 µg/mL (≈ 12.6 µM). In addition, the MIC in test [12] and in [15] was 50 µg/mL (≈ 101 µM) each time.

The values are drawn from ChEMBL document CHEMBL1155347, “Synthesis and antimicrobial activities of novel quinoline derivatives carrying 1,2,4-triazole moiety” (2009).
